ChEMBL document CHEMBL1125344, “(Pyridylcyanomethyl)piperazines as orally active PAF antagonists” (J Med Chem, 1992)

Columns and labels:
[1] = molecular target: Platelet-activating factor receptor (Rattus norvegicus) (UniProt P46002); assay: In vivo dose administered intravenously to inhibit PAF-induced hypotension (PAF-Antagonistic activity) in normotensive rats by 56%.; assay type: functional, organism-based
In short: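 Male Sprague-Dawley rats, 180-220 g, anesthetized with sodium pentobarbital ip; blood pressure recorded from left carotid artery. Compound given iv in saline (1 mL/kg) via femoral vein 3 min before PAF 0.5 μg/kg iv; initial dose 5 mg/kg. Percentage inhibition of PAF-induced hypotension calculated versus vehicle-treated controls.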

[2] = molecular target: Platelet-activating factor receptor (Rattus norvegicus) (UniProt P46002); assay: In vivo dose administered intravenously to inhibit PAF-induced hypotension (PAF-Antagonistic activity) in normotensive rats by 57%.; assay type: functional, organism-based
[3] = molecular target: Platelet-activating factor receptor (Mus musculus) (UniProt Q62035); assay: Oral dose required to inhibit PAF-induced mortality (PAF-Antagonistic activity)in mice by 50%.; assay type: functional; conditions: Mus sp.
Platelet-activating factor receptor (Mus musculus), sequence (Q62035 whole entry): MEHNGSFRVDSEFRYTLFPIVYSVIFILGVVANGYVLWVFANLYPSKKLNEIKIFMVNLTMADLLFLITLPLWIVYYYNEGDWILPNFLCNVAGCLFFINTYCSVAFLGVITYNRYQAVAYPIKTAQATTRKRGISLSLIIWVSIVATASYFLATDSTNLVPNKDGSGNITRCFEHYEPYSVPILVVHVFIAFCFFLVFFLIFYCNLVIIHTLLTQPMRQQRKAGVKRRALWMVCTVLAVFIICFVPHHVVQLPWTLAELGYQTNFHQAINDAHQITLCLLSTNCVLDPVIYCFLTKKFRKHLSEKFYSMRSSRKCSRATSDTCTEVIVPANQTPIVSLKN
In short: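 Male Swiss mice, 22-26 g, in groups of 10. Compound or saline given po (20 mL/kg) 60 min before C18-PAF 100 µg/kg plus propranolol 1 mg/kg by tail vein. ID50 from percent inhibition of mortality versus controls.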

Platelet-activating factor receptor (Rattus norvegicus), sequence (P46002 whole entry): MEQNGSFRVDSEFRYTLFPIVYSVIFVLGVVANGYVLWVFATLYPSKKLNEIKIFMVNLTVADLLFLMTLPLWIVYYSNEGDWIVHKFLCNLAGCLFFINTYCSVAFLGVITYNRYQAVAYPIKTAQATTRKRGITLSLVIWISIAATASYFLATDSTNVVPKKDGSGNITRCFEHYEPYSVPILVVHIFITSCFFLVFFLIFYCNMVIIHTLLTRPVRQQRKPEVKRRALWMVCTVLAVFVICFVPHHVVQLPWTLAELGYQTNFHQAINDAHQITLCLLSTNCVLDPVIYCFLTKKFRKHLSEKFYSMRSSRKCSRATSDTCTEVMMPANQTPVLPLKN

| Structure (SMILES) | ID50 [1] | ID50 [2] | ID50 [3] |
| --- | --- | --- | --- |
| N#CC(c1cccnc1)N1CCN(C(=O)Cc2ccc3ccccc3c2)CC1 (stereo not drawn) | 5 mg/kg |  |  |
| N#CC(c1cccnc1)N1CCN(C(=O)CCCc2ccccc2)CC1 (stereo not drawn) |  | 5 mg/kg | 50 mg/kg |
